Measurements reported in ChEMBL document CHEMBL4616681, “Discovery of 3-Pyridyl Isoindolin-1-one Derivatives as Potent, Selective, and Orally Active Aldosterone Synthase (CYP11B2) Inhibitors” (J Med Chem, 2020).
pIC50: −log10 of the molar value. Active and inactive are the calls of the source. No cut-off for these calls is given here.

Assays:
[1] = Plasma clearance in Wister-Han rat at 1 mg/kg, iv administered as single dose by LC/MS-MS analysis; assay type: ADME, organism-based; conditions: Wistar-Han
Procedure, shortened: (§1)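 Male Wistar-Han rats, single dose. IV 1 mg/kg, compound at 0.5 mg/mL in NMP:saline 30/70 (v/v). Oral 3 mg/kg, 0.25 mg/mL in 2% Klucel with 0.1% Polysorbate 80. Three rats per time point. Heparinized blood taken at eight (iv) or seven (po) time points, plasma stored at -20 °C. Plasma levels by LC/MS-MS. Non-compartmental analysis.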

Cynomolgus monkey [2] = assay: In vivo inhibition of CYP11B2 in cynomolgus monkey assessed as reduction in ACTH-induced aldosterone at 0.01 to 10 mg/kg, po preincubated for 1 hr followed by ACTH challenge and measured after 60 mins by LC/MS-MS analysis; assay type: functional, organism-based; conditions: Macaca fascicularis
Procedure, shortened: (§2)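 Cynomolgus monkeys preselected as Synacthen responders (at least 2-fold rise in aldosterone, cortisol and corticosterone). Two animals per group. Oral vehicle or compound at 0.01–10 mg/kg in hydroxyethylcellulose/polysorbate 80/paraben suspension (2 mL/kg) at T=0, then 14.5 µg/kg Synacthen i.m. at 1 hr. EDTA blood drawn from -5 min to 24 h. Plasma steroids measured by LC/MS-MS; data shown 60 min after challenge.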

[3] = Intrinsic clearance in rat liver microsomes preincubated for 10 mins followed by NADPH regenerating system addition and measured up to 30 mins by LC/MS-MS analysis; assay type: ADME, Microsome
Procedure, shortened: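 Liver microsomes at 0.5 mg protein/mL in 100 mM potassium phosphate, pH 7.4. Compound preincubated 10 min at 37 °C. Intrinsic clearance scaled using the well-stirred liver model.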

[4] = Selectivity ratio of IC50 for human CYP11B1 expressed in human renal leiomyoblastoma cells harboring FDXR/FDX to IC50 for human CYP11B2 expressed in human renal leiomyoblastoma cells harboring FDXR/FDX; assay type: cell-based
Procedure, shortened: (§3)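 Cells with endogenous FDXR/FDX and no detectable CYP11B activity, stably transfected (CMV promoter, neomycin selection, G-418 400 µg/mL) with CYP11B1 or CYP11B2 of the named species. Assayed in DMEM/F12 with 2.5% charcoal-treated FCS. Substrate 1 µM 11-deoxycorticosterone (B2) or 11-deoxycortisol (B1), 16 hr. Aldosterone or cortisol in supernatant measured by HTRF. IC50 from 4-parameter MMF fit; selectivity factor is the B1/B2 IC50 ratio.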

[5] = Oral bioavailability in Wister-Han rat at 3 mg/kg administered as single dose by LC/MS-MS analysis; assay type: ADME, organism-based; conditions: Wistar-Han, in vivo; procedure, shortened: as §1
[6] = Intrinsic clearance in rat hepatocytes; assay type: ADME, cell-based, Hepatocyte; conditions: read-out: CLH
[7] = Inhibition of cynomolgus monkey CYP11B2 expressed in human G401 cells using 1-deoxycorticosterone as substrate by HTRF assay; assay type: cell-based, Macaca fascicularis; conditions: g-401; procedure, shortened: as §3
[8] = Dose normalized AUC in Wister-Han rat at 1 mg/kg, iv or 3 mg/kg, po administered as single dose by LC/MS-MS analysis; assay type: ADME, organism-based; conditions: in vivo; procedure, shortened: as §1
Cynomolgus monkey [9] = assay: In vivo inhibition of CYP11B1 in cynomolgus monkey assessed as reduction in ACTH-induced 11-deoxycortisol at 0.01 to 10 mg/kg, po preincubated for 1 hr followed by ACTH challenge and measured after 60 mins by LC/MS-MS analysis; assay type: ADME, organism-based, Macaca fascicularis; procedure, shortened: as §2
[10] = Plasma clearance in iv dosed cynomolgus monkey; assay type: ADME, organism-based, Macaca fascicularis
[11] = Free plasma concentration in cynomolgus monkey at 0.01 mg/kg; assay type: ADME, organism-based, Macaca fascicularis; conditions: in vivo
Procedure, shortened: (§4)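 Cynomolgus monkeys, 2 per group, given single oral doses of 0.01, 0.1, 1 or 10 mg/kg as a suspension in hydroxyethylcellulose/polysorbate 80/parabens vehicle, 2 mL/kg. Synacthen 14.5 µg/kg given i.m. at 1 hr. Plasma compound levels by LC/MS-MS. Average free exposure calculated from AUC0-7hr and corrected for plasma protein binding.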

[12] = AUC (0 to infinity) in Wister-Han rat at 3 mg/kg, po administered as single dose by LC/MS-MS analysis; assay type: ADME, organism-based; set-up: dose 3 mg/kg, route oral, time infinity; conditions: Wistar-Han, in vivo; procedure, shortened: as §1
[13] = Intrinsic clearance in cynomolgus monkey hepatocytes; assay type: ADME, cell-based, Macaca fascicularis, Hepatocyte; conditions: read-out: CLH
Cynomolgus monkey [14] = assay: In vivo inhibition of CYP11B1 in cynomolgus monkey assessed as reduction in ACTH-induced cortisol at 10 mg/kg, po preincubated for 1 hr followed by ACTH challenge and measured after 60 mins by LC/MS-MS analysis; assay type: ADME, organism-based, Macaca fascicularis; procedure, shortened: as §2
[15] = Selectivity ratio of IC50 for cynomolgus monkey CYP11B1 expressed in human G401 cells to IC50 for cynomolgus monkey CYP11B2 expressed in human G401 cells; assay type: cell-based; procedure, shortened: as §3
[16] = Free plasma concentration in cynomolgus monkey at 1 mg/kg; assay type: ADME, organism-based, Macaca fascicularis; conditions: in vivo; procedure, shortened: as §4
Cynomolgus monkey [17] = assay: In vivo inhibition of CYP11B1 in cynomolgus monkey assessed as reduction in ACTH-induced cortisol at 0.01 to 1 mg/kg, po preincubated for 1 hr followed by ACTH challenge and measured after 60 mins by LC/MS-MS analysis; assay type: ADME, organism-based, Macaca fascicularis; procedure, shortened: as §2
Cynomolgus monkey [18] = assay: In vivo inhibition of CYP11B2 in cynomolgus monkey assessed as reduction in ACTH-induced 11-deoxycorticosterone at 0.01 to 10 mg/kg, po preincubated for 1 hr followed by ACTH challenge and measured after 60 mins by LC/MS-MS analysis; assay type: functional, organism-based; conditions: Macaca fascicularis; procedure, shortened: as §2
[19] = Free plasma concentration in cynomolgus monkey at 10 mg/kg; assay type: ADME, organism-based, Macaca fascicularis; conditions: in vivo; procedure, shortened: as §4
[20] = target: T1, Cytochrome P450 11B2, mitochondrial (Homo sapiens, UniProt P19099); assay: Inhibition of CYP11B2 in H295R cell assessed as reduction in aldosterone by LC/MS-MS method
T1 sequence (P19099 whole entry): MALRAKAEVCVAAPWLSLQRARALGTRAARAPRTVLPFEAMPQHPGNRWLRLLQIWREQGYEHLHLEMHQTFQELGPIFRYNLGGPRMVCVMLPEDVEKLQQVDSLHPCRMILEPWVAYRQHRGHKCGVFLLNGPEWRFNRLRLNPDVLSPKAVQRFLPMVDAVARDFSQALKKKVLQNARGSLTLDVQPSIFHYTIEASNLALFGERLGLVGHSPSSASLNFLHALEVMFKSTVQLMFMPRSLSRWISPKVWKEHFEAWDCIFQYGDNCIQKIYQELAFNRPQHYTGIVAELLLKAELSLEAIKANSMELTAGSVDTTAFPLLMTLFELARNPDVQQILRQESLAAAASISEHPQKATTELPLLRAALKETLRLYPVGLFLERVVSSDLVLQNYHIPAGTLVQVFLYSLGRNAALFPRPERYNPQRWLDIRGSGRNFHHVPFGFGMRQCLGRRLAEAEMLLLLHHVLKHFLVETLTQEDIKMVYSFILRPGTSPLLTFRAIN

[21] = target: T1, Cytochrome P450 11B2, mitochondrial; assay: Inhibition of human CYP11B2 expressed in human renal leiomyoblastoma cells harboring FDXR/FDX using 1-deoxycorticosterone as substrate by HTRF assay; assay type: cell-based; procedure, shortened: as §3

- clearance [1]: 3.8 mL/min/kg
- predicted hepatic clearance (CLH) [3]: 5 mL/min/kg
- bioavailability [5]: 45%
- CLint scaled [6]: 26.7 mL/min/kg
- pIC50 [7]: 8.70
- AUC/dose [8]: 2123 kg·ng·h/mL/mg
- clearance [10]: 4.6 mL/min/kg
- Cp(f) [11]: 0.075 ng/mL
- AUC(0-inf) [12]: 6370 ng·h/mL
- CLint scaled [13]: 7.2 mL/min/kg
- Cp(f) [16]: 10.3 ng/mL
- Cp(f) [19]: 86.46 ng/mL
- pIC50 [20]: > 9.00
- pIC50 [21]: 8.40
SMILES: CCS(=O)(=O)N1CC(Oc2cncc(N3C(=O)c4ccc(Cl)cc4C3(C)C)c2)C1
- inhibition (Cynomolgus monkey [2]): Active
- Ratio IC50 [4]: 162
- Activity (Cynomolgus monkey [9]): Non-Toxic
- Activity (Cynomolgus monkey [14]): Toxic
- Ratio IC50 [15]: 664
- Activity (Cynomolgus monkey [17]): Non-Toxic
- inhibition (Cynomolgus monkey [18]): inactive
